# The sample as a whole holds a higher share of hits than the screen did.
# T cruzi growth-1: T. cruzi proliferation inhibition | T. cruzi beta-gal in NIH3T3, GalScreen luminescence, 90 h | inhibition, % at 8.34 µM | actives 5.9% (n = 77,000) | AID 624255;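 active = mean inhibition above about 93%, with at least 55% of replicates each passing it, limit read from the data, passing the limit was not always enough; inconclusive = only one of those two conditions holds; inactive = neither condition holds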
# KDM4C inh: KDM4C (human) demethylase inhibition | Q9H3R0 | GST-KDM4C 2-372, H3K9me3 peptide, LANCE TR-FRET | inhibition, % at 12.5 µM | actives 0.15% (n = 96,000) | AID 720574;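 active = mean replicate inhibition above about 25%, with at least 55% of replicates also reaching it, limit read from the data, passing the limit was not always enough; inconclusive = only one of those two conditions met; inactive = neither condition met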
# Target sequence (Q9H3R0 2-372 limits assumed): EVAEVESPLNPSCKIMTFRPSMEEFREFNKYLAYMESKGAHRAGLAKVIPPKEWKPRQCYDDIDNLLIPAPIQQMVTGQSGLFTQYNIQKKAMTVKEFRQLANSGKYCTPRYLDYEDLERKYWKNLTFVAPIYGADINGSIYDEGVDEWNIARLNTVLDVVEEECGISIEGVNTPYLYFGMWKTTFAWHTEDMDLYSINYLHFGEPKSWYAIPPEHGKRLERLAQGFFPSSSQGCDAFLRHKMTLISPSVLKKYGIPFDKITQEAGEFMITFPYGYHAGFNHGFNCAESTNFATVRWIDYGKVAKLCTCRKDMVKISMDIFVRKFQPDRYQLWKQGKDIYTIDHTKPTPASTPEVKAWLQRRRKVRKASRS
#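 Assay system: GST-GASC-1 enzyme fragment 2-372 | Amount: 10 nM enzyme | Medium: HEPES buffer, pH 7.5, plus ascorbate | Reagent: H3K9me3 peptide substrate, Fe(II), 2-oxoglutarate | Doses: Single-point compound screen | Incubation: 30 min demethylation and 1 h detection at room temperature | Measured by: LANCE TR-FRET, excitation 340 nm, emissions 618 and 671 nm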
# IDH1 R132H inh: inhibitors of human IDH1 R132H; actives 0.18% (n = 70,000); inhibition, % at 10 µM; IDH1 R132H reductase, diaphorase/resazurin fluorescence, 60 min; in the data active = inhibition above about 34%; inconclusive = no clear call, values can overlap the other calls; inactive = below about 11%;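 also: 0% = DMSO and 100% = no enzyme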
# T cruzi growth-2: inhibitors of T. cruzi proliferation | inhibition, % at 8.35 µM | T. cruzi beta-gal in NIH3T3, GalScreen luminescence, 90 h | actives 72% (n = 5,600) | shares compounds with T cruzi growth-1;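 active = mean replicate inhibition above about 95% and at least 55% of replicates individually reaching it, limit read from the data; inconclusive = only one of the two criteria is met; inactive = neither criterion is met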
# T cruzi growth-3: inhibitors of T. cruzi proliferation | inhibition, % at 2.09 µM | AID 651740 | actives 21% (n = 5,600) | shares compounds with T cruzi growth-1 | T. cruzi beta-gal in NIH3T3, GalScreen luminescence, 90 h;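 active = mean inhibition above about 95%, with at least 55% of replicates also reaching it, limit read from the data; inconclusive = meets just one of the two conditions; inactive = meets neither condition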;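 also: plate controls were neutral control median for no effect and positive control median for full effect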
# 3T3 cytotox: cytotoxicity in mouse NIH/3T3 fibroblasts; shares compounds with T cruzi growth-1; NIH/3T3 viability, CellTiter-Glo ATP luminescence, 90 h; cytotoxicity (signal decrease), % at 8.35 µM; actives 14% (n = 5,600); AID 651742;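 active = mean signal decrease across replicates above about 35% based on untreated-well scatter, with enough replicates individually passing, limit read from the data; inconclusive = no rule stated though some were filed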;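 also: 0% = median of neutral control wells and 100% = median of positive control wells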
# NIH3T3 tox 2: kills mouse NIH/3T3 fibroblasts. shares compounds with T cruzi growth-1. NIH/3T3 viability, CellTiter-Glo ATP luminescence, 90 h. inhibition, % at 24.9 µM. actives 56% (n = 5,600);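 active = mean loss of cell viability signal at or above a set limit, and enough replicates individually reaching it; inconclusive = meets only the mean limit or only the replicate share; inactive = meets neither condition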;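 also: 0% = median of neutral control wells and 100% = median of positive control wells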
# Numbers without * were called inactive; ? = inconclusive; · = no result given.
SMILES,T cruzi growth-1,KDM4C inh,IDH1 R132H inh,T cruzi growth-2,T cruzi growth-3,3T3 cytotox,NIH3T3 tox 2
C[C@@H]1CCCCO[C@@H](CN(C)Cc2ccc(C(F)(F)F)cc2)[C@H](C)CN([C@H](C)CO)C(=O)c2cc(NC(=O)C3CCCCC3)ccc2O1,118*,-1,·,89,104*,22,17
CC(C)C#Cc1ccc([C@H]2[C@@H](C#N)N(C(=O)c3cccc(F)c3)[C@@H]2CO)cc1,98*,1,·,99*,108*,4,38
C[C@H]1CN([C@@H](C)CO)S(=O)(=O)c2ccc(C#CCN(C)C)cc2O[C@@H]1CN(C)C(=O)C1CCCCC1,·,3,·,·,·,·,·
CN1c2ccc(-c3cccc(C#N)c3)cc2[C@@H]2[C@@H](CCN2S(=O)(=O)c2cccc(F)c2)[C@@H]1CO,25,-18,·,·,·,·,·
Cc1ccc(S(=O)(=O)N(C)CC(=O)Nc2c(F)cccc2F)cc1,·,·,0,·,·,·,·
Cc1ccc(NC(=O)CSc2n[nH]c(-c3ccccc3)n2)c(C)c1,·,·,0,·,·,·,·
CN(CC(=O)Nc1ccc(C(F)(F)F)cc1)S(=O)(=O)c1ccc(Br)cc1,·,·,0,·,·,·,·
C[C@@H]1CN([C@@H](C)CO)C(=O)c2cc(/C=C/c3ccccc3)cnc2O[C@@H]1CN(C)S(=O)(=O)c1ccccc1,37,-2,1,·,·,·,·
C[C@@H]1CCCCO[C@@H](CN(C)C(=O)Nc2cccc3ccccc23)[C@@H](C)CN([C@@H](C)CO)C(=O)c2cc(NC(=O)C3CCCCC3)ccc2O1,?,-6,·,110*,69,-5,0
C[C@H]1CCCCO[C@@H](CN(C)Cc2ccccc2)[C@@H](C)CN([C@@H](C)CO)C(=O)c2cc(NC(=O)Nc3ccc4c(c3)OCO4)ccc2O1,94,-1,5,·,·,·,·
C[C@@H]1CN([C@@H](C)CO)C(=O)c2cc(NC(=O)Cc3cn(C)c4ccccc34)ccc2O[C@H]1CN(C)Cc1ccc(Cl)c(Cl)c1,?,-2,·,105*,54,13,6
O=C(c1cccc(F)c1)N1CCCCN2[C@H](CO)[C@@H](c3ccc(-c4ccccc4)cc3)[C@@H]2C1,106*,0,·,106*,?,-7,59*
C=C(CO)[C@]1(O)C[C@@]2(C)C(=CC1=O)C=C[C@@H](O)[C@@H]2C,·,·,0,·,·,·,·
O=C(OC[C@H]1O[C@@H](Oc2ccc(O)cc2COC(=O)C2(O)C=CCCC2=O)[C@H](O)[C@@H](O)[C@@H]1O)c1ccccc1 (stereo partly specified),·,·,1,·,·,·,·
COc1cccc(S(=O)(=O)N(C)C[C@H]2Oc3cc(C#CCC(C)C)ccc3S(=O)(=O)N([C@H](C)CO)C[C@H]2C)c1,?,0,0,97*,115*,29,74*
C[C@@H]1CN([C@H](C)CO)C(=O)CCCn2cc(nn2)CO[C@@H]1CN(C)C(=O)Cc1ccccc1,33,1,2,·,·,·,·
Cc1ccc(OCC(=O)Nc2ccc3oc(-c4ccccc4C)nc3c2)c(C)c1,·,·,0,·,·,·,·
C[C@@H]1CN([C@H](C)CO)C(=O)c2cc(N(C)C)ccc2O[C@@H](C)CCCCO[C@H]1CN(C)C(=O)Nc1cccc2ccccc12,-50,·,1,·,·,·,·
C[C@@H]1CCCCO[C@H](CN(C)C(=O)Nc2ccc3c(c2)OCO3)[C@H](C)CN([C@@H](C)CO)C(=O)c2cc(NC(=O)Nc3ccc4c(c3)OCO4)ccc2O1,60,0,2,·,·,·,·
C[C@@H]1CCCCO[C@@H](CN(C)CC2CCCCC2)[C@H](C)CN([C@@H](C)CO)C(=O)c2cc(NS(=O)(=O)c3ccc(Cl)cc3)ccc2O1,102*,0,1,105*,94,26,106*
COc1ccc(C(=O)CCC(=O)Nc2ccc(C(=O)O)cc2)cc1OC,·,·,0,·,·,·,·
O=C(CN1CCCCC1)Nc1sc2c(c1C(=O)Nc1ccc(Br)cc1)CCC2,·,·,0,·,·,·,·
C[C@H]1CN([C@@H](C)CO)S(=O)(=O)c2ccc(C#Cc3ccccn3)cc2O[C@@H]1CN(C)Cc1ccc(F)cc1,130*,-19,-1,96*,79,42*,85*
Cc1cc([N+](=O)[O-])nn1CC(=O)Nc1cccc(O)c1,·,·,0,·,·,·,·
C[C@@H]1CN([C@@H](C)CO)S(=O)(=O)c2ccc(C#Cc3ccccc3)cc2O[C@@H]1CN(C)C(=O)c1ccccn1,-14,·,·,·,·,·,·
SMILES,T cruzi growth-1,KDM4C inh,IDH1 R132H inh,T cruzi growth-2,T cruzi growth-3,3T3 cytotox,NIH3T3 tox 2
COc1ccccc1C#Cc1ccc2c(c1)[C@@H]1[C@@H](CCN1C(=O)c1ccccc1)[C@@H](CO)N2,104*,0,·,106*,90,16,21
COc1cccc(S(=O)(=O)N(C)C[C@H]2OCc3ccccc3-c3ccccc3C(=O)N([C@@H](C)CO)C[C@@H]2C)c1,74,-2,-11,·,·,·,·
CC(=O)N1CCCCN2[C@H](CO)[C@@H](c3ccc(C#Cc4ccccc4F)cc3)[C@H]2C1,103*,1,·,75,44,46*,104*
C/C=C/c1ccc2c(c1)O[C@H](CN(C)Cc1cncnc1)[C@@H](C)CN([C@@H](C)CO)S2(=O)=O,·,8,-1,·,·,·,·
O=C(Nc1ccc(F)cc1)N1CCCCN2[C@H](C1)[C@H](c1ccc(C#Cc3ccccc3)cc1)[C@@H]2CO,123*,-3,·,102*,31,0,76*
COc1ccc(-n2c(C)nnc2SCC(=O)Nc2ccc(F)c(Cl)c2)cc1,·,·,0,·,·,·,·
CCOC(=O)c1c(NC(=O)C(C)Oc2ccccc2)sc(C)c1C (stereo unspecified),·,·,-1,·,·,·,·
COc1cccc(CN(C)C[C@@H]2OCc3ccccc3-c3ccccc3C(=O)N([C@@H](C)CO)C[C@@H]2C)c1,49,3,·,·,·,·,·
C[C@@H]1CN([C@H](C)CO)C(=O)c2cc(C#CCc3ccccc3)cnc2O[C@@H]1CN(C)C(=O)C1CCCCC1,35,0,·,·,·,·,·
CCn1c(SCC(=O)Nc2ccc([N+](=O)[O-])cc2C)nnc1-c1ccc(Cl)cc1,·,·,-1,·,·,·,·
Cc1cccc(S(=O)(=O)N2CCCCN3[C@H](C2)[C@H](c2ccc(C#C[C@H](C)O)cc2)[C@@H]3CO)c1,110*,1,·,110*,63,41*,14
O=C(NCc1ccco1)c1cc2nc(-c3cccs3)cc(C(F)(F)Cl)n2n1,·,·,0,·,·,·,·
NCCCc1nc2cc3ccccc3cc2[nH]1,·,·,2,·,·,·,·
C[C@H]1CN([C@@H](C)CO)S(=O)(=O)c2ccc(C3=CCCCC3)cc2O[C@H]1CN(C)C(=O)c1ccc(F)cc1,111,0,-4,·,·,·,·
C[C@@H]1CCCCO[C@@H](CN(C)S(=O)(=O)c2ccc(Cl)cc2)[C@H](C)CN([C@@H](C)CO)C(=O)c2cc(NC(=O)C3CCCCC3)ccc2O1,106*,16,1,105*,58,12,42*

# Screens: PubChem, Broad Institute
